Non-standard residues stand in square brackets, D forms with d. Residues, ends and D or L forms follow the SMILES beside them. *: point of attachment. Desaminotyrosyl = O=C(CCc1ccc(O)cc1)*; NMeF = CN[C@@H](Cc1ccccc1)C(=O)O; Aib = CC(C)(N)C(=O)O; Ava = NCCCCC(=O)O; GABA = NCCCC(=O)O; βAla = NCCC(=O)O; Sar = CNCC(=O)O
What was measured:
Type in all cases: functional, Mus musculus
[1] = Proliferative activity in osteoblastic MC3T3 E1 cell culture relative to OGP(10-14)
How it was run: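 MC3T3 E1 osteoblastic cells were seeded at 2 × 10⁴ cells/well in RMEM with 10% FCS at 37 °C in CO₂/air. After 46 h in serum, they were washed, kept serum-free for 2 h, then switched to RMEM with 4% fatty-acid-free BSA, with or without peptide. The peptide was freshly dissolved at 10^-6 M, diluted, and preincubated for 30 min at 37 °C. The final concentration was 10^-13 M unless otherwise specified, with some dose-response runs.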

[2] = (§1) Proliferative activity in fibroblastic […] cell culture relative to OGP(10-14)
How it was run: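 Mouse NIH 3T3 fibroblasts from confluent cultures were seeded at 2 × 10⁴ cells/well in RMEM with 10% FCS at 37 °C in CO₂/air for 46 h, then washed and held serum-free for 2 h. Medium was then replaced with RMEM containing 4% fatty-acid-free BSA, with or without peptide. The peptide was dissolved at 10^-6 M, diluted, and pre-warmed for 30 min at 37 °C. The final concentration was 10^-11 M unless otherwise stated.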

NIH3T3 = assay: as §1
How it was run: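 NIH 3T3 fibroblasts from confluent cultures in RMEM with 10% FCS, seeded at 2 × 10⁴ cells/well, 37 °C in CO₂/air. They were kept 46 h in FCS medium, then 2 h serum-free. Medium was switched to 4% fatty-acid-free BSA RMEM ± peptide, 10^-11 M final, preincubated 30 min at 37 °C. Read-out was cell number in triplicate wells, converted to treated/control ratio against OGP(10-14) reference.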

CC1(C)NC(=O)[C@H](Cc2ccc(O)cc2)NC(=O)CNC(=O)CNC(=O)[C@H](Cc2ccccc2)NC1=O (cyclo([Aib]FGGY))
Relative potency [1]: 0.19 | Relative potency [2]: 0.31

O=C1CNC(=O)[C@@H](Cc2ccccc2)NC(=O)CNC(=O)[C@@H](Cc2ccc(O)cc2)NC(=O)CN1
Relative potency [1]: 0.69 | Relative potency [2]: 0.84

O=C(O)CCCCNC(=O)[C@H](Cc1ccccc1)NC(=O)CNC(=O)CCc1ccc(O)cc1
Relative potency [1]: 0.78 | Relative potency [2]: 0.88

O=C1CNC(=O)[C@H](Cc2ccccc2)NC(=O)CNC(=O)[C@H](Cc2ccc(O)cc2)NC(=O)CN1
Relative potency [1]: 0.79 | Relative potency [2]: 1.12

CN(CC(=O)NCC(=O)O)C(=O)[C@H](Cc1ccccc1)NC(=O)CNC(=O)CCc1ccc(O)cc1 (Desaminotyrosyl-GF[Sar]G-OH)
Relative potency [1]: 0.15 | Relative potency [2]: 0.11

O=C1CNC(=O)[C@@H](Cc2ccc(O)cc2)NC(=O)CNC(=O)[C@@H](Cc2ccccc2)NC(=O)CN1
Relative potency [1]: 1.03 | Relative potency [2]: 1.16

O=C1CNC(=O)[C@H](Cc2ccccc2)NC(=O)[C@@H]2CCCN2C(=O)[C@H](Cc2ccc(O)cc2)NC(=O)CN1 (cyclo(FGGYP))
Relative potency [1]: 0.99 | Relative potency [2]: 0.9

O=C1CNC(=O)CNC(=O)[C@H](Cc2ccccc2)NC(=O)CNC(=O)[C@H](Cc2ccc(O)cc2)NC(=O)CCN1 (cyclo(FGG[βAla]YG))
Relative potency [1]: 0.36 | Relative potency [2]: 0.37

CN(CC(=O)O)C(=O)CNC(=O)[C@H](Cc1ccccc1)NC(=O)CNC(=O)CCc1ccc(O)cc1 (Desaminotyrosyl-GFG[Sar]-OH)
Relative potency [1]: 0.16 | Relative potency [2]: 0.14

O=C(O)CNC(=O)CNC(=O)[C@H](Cc1ccccc1)NC(=O)CNCCCc1ccc(O)cc1
Relative potency [1]: 0.81 | Relative potency [2]: 0.79

O=C1CNC(=O)[C@H](Cc2ccc(O)cc2)NC(=O)CNC(=O)[C@H](Cc2ccccc2)NC(=O)CN1
Relative potency [1]: 0.95 | Relative potency [2]: 1.02

O=C(O)C[C@@H]1NC(=O)CNC(=O)[C@H](Cc2ccccc2)NC(=O)CNC(=O)[C@H](Cc2ccc(O)cc2)NC1=O (cyclo(DYGFG))
Relative potency [1]: 0.14 | Relative potency [2]: 0.11

CN(CC(=O)N[C@@H](Cc1ccccc1)C(=O)NCC(=O)NCC(=O)O)C(=O)CCc1ccc(O)cc1 (Desaminotyrosyl-[Sar]FGG-OH)
Relative potency [1]: 0.31 | Relative potency [2]: 0.39

O=C(O)CNCCNC(=O)[C@H](Cc1ccccc1)NC(=O)CNC(=O)CCc1ccc(O)cc1
Relative potency [1]: 0.78 | Relative potency [2]: 0.8

H-YPFGG-OH
Relative potency [1]: 0.89 | Relative potency [2]: 0.96

O=C1CNC(=O)CNC(=O)[C@H](Cc2ccccc2)NC(=O)CNC(=O)[C@H](Cc2ccc(O)cc2)NC(=O)CCCCN1 (cyclo([Ava]YGFGG))
Relative potency [1]: 0.14 | Relative potency [2]: 0.18

O=C(O)CNC(=O)CNC[C@H](Cc1ccccc1)NC(=O)CNC(=O)CCc1ccc(O)cc1
Relative potency [1]: 0.7 | Relative potency [2]: 0.88

H-YGFGG-OH
Relative potency [1]: 1 | Relative potency (NIH3T3): 1

CN(C(=O)CNC(=O)CCc1ccc(O)cc1)[C@@H](Cc1ccccc1)C(=O)NCC(=O)NCC(=O)O (Desaminotyrosyl-G[NMeF]GG-OH)
Relative potency [1]: 0.52 | Relative potency [2]: 0.67

O=C1CNC(=O)CNC(=O)[C@H](Cc2ccccc2)NC(=O)CNC(=O)[C@H](Cc2ccc(O)cc2)NC(=O)CCCN1 (cyclo(FGG[GABA]YG))
Relative potency [1]: 0.2 | Relative potency [2]: 0.22

N[C@H](CNCC(=O)N[C@@H](Cc1ccccc1)C(=O)NCC(=O)NCC(=O)O)Cc1ccc(O)cc1
Relative potency [1]: 0.92 | Relative potency [2]: 0.87

O=C(O)CNC(=O)CNC(=O)[C@H](Cc1ccccc1)NCCNC(=O)CCc1ccc(O)cc1
Relative potency [1]: 0.61 | Relative potency [2]: 0.67

O=C1CNC(=O)CNC(=O)[C@H](Cc2ccccc2)NC(=O)CNC(=O)[C@H](Cc2ccc(O)cc2)NC(=O)CN1 (cyclo(FGGGYG))
Relative potency [1]: 0.26 | Relative potency [2]: 0.2

O=C1CNC(=O)[C@H](Cc2ccccc2)NC(=O)CNC(=O)[C@H](Cc2ccc(O)cc2)N1 (cyclo(FGYG))
Relative potency [1]: 0.35 | Relative potency [2]: 0.43

H-GGFGY-OH
Relative potency [1]: 0.71 | Relative potency [2]: 0.82

From ChEMBL document CHEMBL1135914, “Bioactive pseudopeptidic analogues and cyclostereoisomers of osteogenic growth peptide C-terminal pentapeptide, OGP(10-14)” (2002)
